# Results as given in ChEMBL document CHEMBL4411269, “Required Immunoproteasome Subunit Inhibition Profile for Anti-Inflammatory Efficacy and Clinical Candidate KZR-616 ((2 S,3 R)- N-(( S)-3-(Cyclopent-1-en-1-yl)-1-(( R)-2-methyloxiran-2-yl)-1-oxopropan-2-yl)-3-hydroxy-3-(4-methoxyphenyl)-2-(( S)-2-(2-morpholinoacetamido)propanamido)propenamide)” (J Med Chem, 2018).
# pIC50: −log10 of the molar value. Activity calls are given as the source filed them. The calls are words filed in the database; no cut-off is given here.
# Legend:
# [1] = tested on: Mus musculus; test: In vivo inhibition of LMP7 in Balb/c mouse splenocytes at 20 mg/kg, iv followed by dosing repeat on day 6, 8, 11, 13 and 15 and measured on 1 hr post last dose; type: functional, organism-based
# Outline: (§1)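 BALB/c mice dosed iv bolus in 10% sulfobutyl ether−β-cyclodextrin/10 mM sodium citrate pH 3.5; tissues taken 1 h after administration. Splenocytes strained and red cells lysed; kidney frozen, then bead-homogenized. Hypotonic lysate (20 mM Tris pH 8, 5 mM EDTA) at 1 mg/mL (spleen) or 5 mg/mL (kidney) run in the ProCISE active-site ELISA. Background-subtracted, protein-normalized activity relative to vehicle animals; n = 3.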
# [2] = target: T1, Proteasome subunit beta type-9 (Homo sapiens) (UniProt P28065); test: Inhibition of LMP2 in human PBMC at 125 nM by ELISA
# T1 sequence (whole entry): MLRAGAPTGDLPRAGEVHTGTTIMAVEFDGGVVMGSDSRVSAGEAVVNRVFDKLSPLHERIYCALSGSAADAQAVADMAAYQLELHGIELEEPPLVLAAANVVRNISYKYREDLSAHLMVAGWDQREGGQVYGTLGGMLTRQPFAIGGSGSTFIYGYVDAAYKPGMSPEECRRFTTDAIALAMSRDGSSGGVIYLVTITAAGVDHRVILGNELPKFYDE
# [3] = Toxicity in Balb/c mouse assessed as change in body weight at 20 mg/kg, iv followed by dosing repeat on day 6, 8, 11, 13 and 15 and co-treated with 5 mg/kg, iv KZR-504 and measured until day 18; type: organism-based; conditions: in vivo
# [4] = target: T1, Proteasome subunit beta type-9 (Homo sapiens); test: Inhibition of LMP2 in human PBMC at 125 nM in presence of KZR-504 by ELISA
# [5] = tested on: Mus musculus; test: In vivo inhibition of proteosome beta 5 in Balb/c mouse kidney at 20 mg/kg, iv followed by dosing repeat on day 6, 8, 11, 13 and 15 and measured on 1 hr post last dose; type: functional, organism-based; outline: as §1
# [6] = target: T2, Proteasome subunit beta type-8 (Homo sapiens) (UniProt P28062); test: Inhibition of LMP7 in human PBMC at 125 nM by ELISA
# T2 sequence (whole entry): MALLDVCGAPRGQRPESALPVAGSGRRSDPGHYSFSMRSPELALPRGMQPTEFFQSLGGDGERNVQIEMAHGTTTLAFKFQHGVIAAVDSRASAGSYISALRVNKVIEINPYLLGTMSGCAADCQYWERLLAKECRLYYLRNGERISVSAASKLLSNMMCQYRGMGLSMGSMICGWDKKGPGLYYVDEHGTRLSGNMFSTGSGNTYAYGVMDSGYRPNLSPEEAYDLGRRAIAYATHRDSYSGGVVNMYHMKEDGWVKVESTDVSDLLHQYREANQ
# Outline: (§2)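 Cryopreserved healthy-donor human PBMC in RPMI 1640 with 5% heat-inactivated FBS, exposed to compound (0.1% DMSO final) for 1 h at 37 °C, 5% CO2, then washed. Subunit-specific active-site occupancy read by ProCISE: biotinylated active-site probe binding, denaturation, streptavidin capture, subunit-specific antibody and HRP chemiluminescence. Signal normalized to protein and expressed relative to DMSO controls.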
# [7] = Toxicity in Balb/c mouse assessed as effect on cage-side observations at 20 mg/kg, iv followed by dosing repeat on day 6, 8, 11, 13 and 15 and measured until day 18; type: organism-based; conditions: in vivo
# [8] = Toxicity in Balb/c mouse assessed as change in body weight at 20 mg/kg, iv followed by dosing repeat on day 6, 8, 11, 13 and 15 and measured until day 18; type: organism-based; conditions: in vivo
# [9] = target: T2, Proteasome subunit beta type-8 (Homo sapiens); test: Inhibition of LMP7 in human PBMC at 125 nM in presence of KZR-504 by ELISA; outline: as §2
# [10] = tested on: Mus musculus; test: Antiarthritic activity in type 2 collagen antibody/LPS induced Balb/c mouse assessed as reduction in disease burden at 20 mg/kg, iv followed by dosing repeat on day 6, 8, 11, 13 and 15 and measured until day 18; type: functional, organism-based
# Outline: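 CAIA in 7−8 week old female BALB/c mice on breeder chow. Induced with 1.75 mg of a 5-antibody anti-type II collagen cocktail iv on day 0, then 25 μg LPS ip on day 3. Dosed as single iv boluses in 10% (w/v) sulfobutyl ether−β-cyclodextrin/10 mM sodium citrate (pH 3.5); vehicle-treated group included.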
# [11] = tested on: PBMC; test: Antiinflammatory activity in human PBMC assessed as reduction in LPS-stimulated IL-6 expression at 250 nM preincubated for 1 hr followed by LPS stimulation measured after 24 hrs by ELISA; type: functional, cell-based
# Outline: (§3)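 Cryopreserved healthy-donor PBMC in RPMI 1640 with 5% heat-inactivated FBS, 250 000 cells/well. Compound (0.1% DMSO final) for 1 h at 37 °C, 5% CO2, then 4 washes with medium. Stimulated with 1 μg/mL LPS for 24 h; supernatant TNFα, IL-6 and IL-12/23p40 by electrochemiluminescent immunoassay. Mean level relative to DMSO controls, n = 6.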
# [12] = tested on: PBMC; test: Cytotoxicity in human PBMC assessed as reduction in cell viability at 250 nM relative to control; type: cell-based
# [13] = tested on: PBMC; test: Antiinflammatory activity in human PBMC assessed as reduction in LPS-stimulated p40 subunit of […] expression at 250 nM preincubated for 1 hr followed by LPS stimulation measured after 24 hrs by ELISA; type: functional, cell-based; outline: as §3
# [14] = tested on: PBMC; test: Antiinflammatory activity in human PBMC assessed as reduction in anti-CD3/CD28 antibody-stimulated TNF-alpha expression at 250 nM preincubated for 1 hr followed by anti-CD3/CD28 antibody stimulation measured after 24 hrs by ELISA; type: functional, cell-based
# Outline: (§4)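 Healthy-donor PBMC, thawed from cryopreservation, 250 000 cells/well in RPMI 1640/5% FBS. Pretreated 1 h at 37 °C with compound alone or combined (0.1% DMSO final), washed 4 times, then stimulated 24 h with anti-CD3 and anti-CD28 antibodies. TNFα and IFNγ in supernatants by electrochemiluminescent ELISA; expressed relative to DMSO-treated controls (n = 6).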
# [15] = target: T3, Proteasome subunit beta type-8 (Homo sapiens, UniProt P28062); test: Inhibition of LMP7 in human MOLT4 cells by ELISA; type: cell-based
# T3 sequence (P28062 whole entry): T2 sequence (whole entry)
# [16] = tested on: PBMC; test: Antiinflammatory activity in human PBMC assessed as reduction in anti-CD3/CD28 antibody-stimulated IFN-gamma expression at 250 nM preincubated for 1 hr followed by anti-CD3/CD28 antibody stimulation measured after 24 hrs by ELISA; type: functional, cell-based; outline: as §4
# [17] = Selectivity ratio of IC50 for MECL1 in mouse A20 cells to IC50 for MECL1 in human MOLT4 cells; type: cell-based
# [18] = target: Proteasome subunit beta type-2 (Mus musculus, UniProt Q9R1P3); test: Inhibition of 20S proteosome beta 2 in mouse A20 cells by ELISA; type: cell-based
# Proteasome subunit beta type-2, sequence (Q9R1P3 whole entry): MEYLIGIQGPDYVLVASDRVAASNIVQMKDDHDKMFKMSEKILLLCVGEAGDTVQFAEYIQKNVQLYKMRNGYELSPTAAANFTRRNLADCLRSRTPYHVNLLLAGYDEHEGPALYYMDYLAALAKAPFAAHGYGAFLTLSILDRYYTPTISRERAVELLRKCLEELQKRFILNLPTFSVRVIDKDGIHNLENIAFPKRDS
# [19] = tested on: Mus musculus; test: Antiarthritic activity in type 2 collagen antibody/LPS induced Balb/c mouse assessed as reduction in disease burden at 5 mg/kg, iv followed by dosing repeat on day 6, 8, 11, 13 and 15 and measured until day 18
inhibition [2],inhibition [4],inhibition [6],inhibition [9],pIC50 [15],pIC50 [18],SMILES,inhibition [1],Activity [3],inhibition [5],Activity [7],Activity [8],Activity [10],Activity [11],Activity [12],Activity [13],Activity [14],Activity [16],Ratio IC50 [17],Activity [19]
Active,Active,Active,Active,,,COc1ccc(C[C@H](NC(=O)[C@@H](C)NC(=O)[C@H]2CC[C@H](O)CC2)C(=O)N[C@@H](CC2=CCCC2)C(=O)[C@@]2(C)CO2)cc1,Active,Non-Toxic,Active,Non-Toxic,Non-Toxic,inactive,,,,,,,
,,,,6.46,6.24,Cc1ccc(CC[C@H](NC(=O)[C@H](Cc2ccccc2)NC(=O)[C@H](CC(C)C)NC(=O)CN2CCCCCC2)C(=O)[C@@]2(C)CO2)cc1,,,,,,,inactive,30%,inactive,inactive,inactive,4,
,,,,7.41,6.07,COc1ccc([C@@H](O)[C@H](NC(=O)[C@H](C)NC(=O)CN2CCOCC2)C(=O)N[C@@H](CC2=CCCC2)C(=O)[C@@]2(C)CO2)cc1 [ZETOMIPZOMIB],,,,,,,Active,,Active,Active,Active,,Active
